Legend:
[1] = tested on: ANO 1; format: cell-based, rat; settings: for Effect on ANO 1 current density (channel activation): bath application of 20 µM TFP or 50 µM J-8 for 10–70 min
How it was run: (§1)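 HEK 293 cells transiently transfected with rat ANO with C-terminal YFP tag; cells of similar YFP intensity recorded whole-cell. Bath (mM): 150 CsCl, 10 HEPES, 10 EGTA, pH 7.4. Pipette: 150 mM Cl−, 10 mM HEDTA, 10 mM HEPES, pH 7.0, free Ca2+ 0.7–62 µM. Ramps −80 to +80 mV (1 s), every 15 s from 2 min after breakthrough; current density in pA/pF.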

[2] = tested on: ANO 2; format: cell-based, rat; settings: for Effect on ANO 2 current density (channel activation): bath application of 20 µM TFP or 50 µM J-8 for 10–70 min
How it was run: as §1

[3] = target: CaM (Bos taurus, UniProt P62157); test: Badan fluorescence peptide-binding assay with CaM; settings: 3 µM peptide, 1.5 µM CaM, free Ca2+ 0.007 to 10 µM
[4] = target: Badan-labeled ANO 1 RCBM peptide, mutant m2,6 (rat); test: other fluorescence titration
[5] = target: Badan-labeled ANO 2 RCBM peptide, mutant m15,20 (rat); test: other fluorescence titration
[6] = target: Badan-labeled ANO 1 RCBM peptide, mutant m15,20 (rat); test: other fluorescence titration
[7] = target: Badan-labeled ANO 2 RCBM peptide, mutant m2,6 (rat); test: other fluorescence titration

## NCCCCCCCCNS(=O)(=O)c1cccc2c(I)cccc12 [J-8]
[1]
  Effect on ANO 1 current density (channel activation): did not significantly reduce
[2]
  Effect on ANO 2 current density (channel activation): did not significantly reduce

## CN1CCN(CCCN2c3ccccc3Sc3ccc(C(F)(F)F)cc32)CC1 [TFP, trifluoperazine]
[1]
  Effect on ANO 1 current density (channel activation): did not significantly reduce
[2]
  Effect on ANO 2 current density (channel activation): did not significantly reduce

## CN[C@@H]1C[C@H]2O[C@@](C)([C@@H]1OC)n1c3ccccc3c3c4c(c5c6ccccc6n2c5c31)C(=O)NC4 [staurosporine]
[1]; 0.2–2 µM, 5–50 min, applied to the bath solution, 6 cells, unpublished data
  Effect on ANO 1 channel activation or inactivation: did not detect any effect
[2]; 0.2–2 µM, 5–50 min, applied to the bath solution, 18 cells, unpublished data
  Effect on ANO 2 channel activation or inactivation: did not detect any effect

## RKLEYEEEASYGVFYKEQPIDEVRK [ANO ctrl]
[3]
  CaM binding of Badan-labeled peptide (Ca2+-dependent change of emission spectra): completely abolished CaM binding

## wild-type calmodulin (wt CaM), purchased (from UniProt P0DP23 1-149) (natural protein)
[4]
  EC50 of free Ca^2+ for CaM binding: 12 µM
[5]
  EC50 of free Ca^2+ for CaM binding: 0.6 µM
[6]
  EC50 of free Ca^2+ for CaM binding: 15.2 µM
[7]
  EC50 of free Ca^2+ for CaM binding: 6 µM
